D1 allo mod – D1 CRE-luciferase signal change, two-sided – cell-based, HEK293 D1, dopamine EC30, D1 allosteric modulator project, primary screen | D(1A) dopamine receptor (Homo sapiens), P21728 | dopamine EC30 potentiation; actives deviate in either direction | B-score at 10 µM | 5.9% of 58,000 active;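 active = luminescence count or its row- and column-corrected plate score outside the 99.7% band of the plate's sample wells, on either side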
SF-1 act – activators of human SF-1, primary screen, cell-based, CHO-K1, Gal4-SF-1 LBD, luciferase luminescence | CHO-K1 Gal4-SF-1 LBD luciferase reporter; % increase over DMSO SF-1-specific signal | activation, % at 10 µM | 1.9% of 65,000 active | AID 522, 2006;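 active = activation above the mean activation of all tested compounds plus 3 SD, cut at about 50% in these data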
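Test system: CHO-K1 cells with Gal4–hSF-1 LBD chimera plus Gal4-driven luciferase; Input: 4,000 cells/well; Compound: 10 µM only; Times: 20 h compound treatment, 37 °C; Measured by: steady-glow luciferase luminescence, read after 15 min reagent incubation; Measure: percent activation versus DMSO; Control set: DMSO and mock-transfected background; Replicates: one test per compound.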
M1 agonist – M1 muscarinic receptor agonists, primary screen, CHO-M1 cells, Fluo-4 calcium, agonist mode; Muscarinic acetylcholine receptor M1; Fluo-4 calcium fluorescence; stronger effect = higher value; B-score at 10 µM; 3% of 64,000 active;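 active = fluorescence rise, raw or as B-score row- and column-corrected plate score, outside the 99.7% band of its plate's samples, either direction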
HePTP inhibitor – inhibitors of human HePTP phosphatase, primary screen, biochemical, absorbance, leukemia target | Tyrosine-protein phosphatase non-receptor type 7 (Homo sapiens), P35236 | recombinant HePTP phosphatase activity, OD absorbance | inhibition, % at 20 µM | 0.64% of 110,000 active; in the data active = inhibition above about 50%;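 also: plate controls were vehicle for no effect and reference inhibitor for full effect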
RORa activator – activators of orphan receptor RORA, primary screen, cell-based, luminescence | AID 560, 2006 | 1.5% of 65,000 active | Nuclear receptor ROR-alpha (Homo sapiens), P35398 | activation, % at 10 µM | CHO-K1 Gal4-RORA LBD luciferase reporter; percent increase over mock-subtracted basal signal;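 active = activation above the mean of all tested compounds plus 3 SD, cut at about 49% in these data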;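 also: 0% = DMSO-treated RORA cells and 100% = added signal equal to DMSO minus mock-transfected cells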
Target sequence (P35398 whole entry, looked up, the tested form may be a part): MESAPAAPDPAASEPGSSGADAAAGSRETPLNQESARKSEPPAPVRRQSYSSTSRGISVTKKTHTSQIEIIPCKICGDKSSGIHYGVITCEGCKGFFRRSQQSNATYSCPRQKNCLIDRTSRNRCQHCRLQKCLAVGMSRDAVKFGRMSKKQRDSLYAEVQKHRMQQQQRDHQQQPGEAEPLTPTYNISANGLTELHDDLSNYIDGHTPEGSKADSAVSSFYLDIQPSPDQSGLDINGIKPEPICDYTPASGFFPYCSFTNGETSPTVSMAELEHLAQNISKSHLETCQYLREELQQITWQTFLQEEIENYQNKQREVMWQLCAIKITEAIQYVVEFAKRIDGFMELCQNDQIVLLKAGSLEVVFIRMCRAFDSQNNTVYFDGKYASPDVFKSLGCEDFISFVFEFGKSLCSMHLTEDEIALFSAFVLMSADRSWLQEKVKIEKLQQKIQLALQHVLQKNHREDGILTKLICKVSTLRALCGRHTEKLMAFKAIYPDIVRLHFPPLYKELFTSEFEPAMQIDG
M1 antag – antagonists of rat M1 muscarinic receptor; AID 628, 2007; B-score at 10 µM; 3.4% of 64,000 active; CHO-M1 cells, Fluo-4 calcium, ACh EC80 antagonist mode; stronger effect = lower value; Muscarinic acetylcholine receptor M1 (Rattus norvegicus), P08482;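 active = calcium fluorescence response, raw or row-and-column corrected B-score, differing from the plate sample mean either way at a set confidence level, mostly lower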
Numbers without * were called inactive; · = no result given. Rows were chosen to be rich in hits. Some 8.2% of all compounds tested hit in one or more screens of this group.

SMILES	D1 allo mod	SF-1 act	M1 agonist	HePTP inhibitor	RORa activator	M1 antag
O=C(Cc1ccccc1)Nc1ccc(NC(=O)c2ccco2)nc1	-1.4	59*	-1.4	-7	17	-2
CCN(CC)CCCNc1oc(-c2ccc(OC)c(OC)c2)nc1C#N	-0.018	6	-0.12	11	11	0.2
CC(C)(C)C1CCc2onc(C(=O)NC3CCCC3)c2C1 (stereo not given)	1.4	2	0.42	3	-8	0.58
COc1ccc2nc(Nc3nc(C)c(C(C)=O)s3)sc2c1	·	80*	0.26	-7	15	0.11
O=S1(=O)Nc2c(ccc3cccnc23)-c2ccccc21	-3.6*	-91	0.52	1	-74	-0.65
c1csc(-c2nc3ccccc3[nH]2)c1	-0.66	94*	0	9	43	-0.036
Cc1ccc(CCNC(=O)CCNS(=O)(=O)c2ccc3c(c2)oc(=O)n3C)cc1	-0.9	-10	-0.2	5	-12	-0.49
O=P(O)(OC(c1ccccc1)C(F)(F)F)c1ccccc1 (stereo not given)	·	·	·	-5	·	·
COc1cc(C)c(C(C)C)cc1S(=O)(=O)n1cnc(C)c1	0.84	15	0.76	9	80*	0.068
CCOCCCn1cnc2c(c1=O)c1nc3ccccc3nc1n2-c1ccc(C)cc1	0.22	-17	0.68	0	7	0.54
CC1(C)Cc2c(C#N)c(N3CCN(C(=O)c4ccco4)CC3)nc(Cc3ccccc3)c2CO1	·	-16	-0.15	12	-25	0.019
CC(CNC(=O)c1ccc(Br)cc1)CN(C)C (stereo not given)	·	·	·	-10	·	·
CCCn1c(SCC(=O)N2CCN(c3ccc(OC)cc3)CC2)nc2c1c(=O)n(C)c(=O)n2C	-5.2*	-17	9.6*	2	-14	-0.45
CCOC(=O)c1cc(NC(=O)N2CCCc3ccccc32)c(C)nc1C	0.25	2	-0.26	6	2	-1.1
CCOc1ccc2nc(NC(=O)c3ccccc3C(=O)O)sc2c1	·	·	·	2	·	·
CC1(C)Cc2c(sc3ncnc(NCc4ccccc4)c23)CO1	·	·	·	105*	·	·
COc1ccc2c(c1)-c1c(sn(-c3cc(C)ccc3O)c1=S)C(C)(C)N2	·	·	·	5	·	·
Cc1ccc(S(=O)(=O)Nc2nc3ccccc3nc2NCc2ccco2)cc1	1.6	49	-0.31	4	27	0.18
CCN1C(=S)SC(=O)C1=C1C=C(C)N(CCOC)C(C)=C1	-4*	-6	44*	-2	24	-0.7
c1ccc(N2CCN(c3nc4cc5c(cc4s3)OCO5)CC2)cc1	·	55*	-1	13	70*	0.092
CCCCOC(=O)Nc1ccc(N2CCOCC2)cc1	·	35	·	-1	42	·
Cc1cccc(C(=O)NC(NC(=O)c2cccc(C)c2)c2cccc([N+](=O)[O-])c2)c1	·	·	·	3	·	·
Cc1cnn(C(=S)NCc2ccc(Cl)cc2)c1	-0.058	-13	0.95	·	-11	0
CCc1c(C)c(C#N)c2nc3ccccc3n2c1-n1nc(C)cc1C	0.56	0	0.34	6	-16	0.55
O=C(NCc1ccccc1)c1ccccc1Cl	·	·	·	3	·	·
SMILES	D1 allo mod	SF-1 act	M1 agonist	HePTP inhibitor	RORa activator	M1 antag
O=C(CSc1nc2ccccc2[nH]1)c1ccc2c(c1)OCO2	-0.13	40	-1.5	0	51*	-0.66
CCC(=O)Nc1ccc(NC(=O)c2ccccc2[N+](=O)[O-])cc1	·	·	·	-8	·	·
CC(Sc1ccccn1)C(=O)Nc1ccccc1 (stereo not given)	0.71	57*	0.84	-3	34	0.31
CCOC(=O)c1cc(-c2cccs2)nn1CCC#N	·	-5	-0.21	-1	-2	0.28
COC(=O)c1sc(NC(=O)C(C)C)c(C(=O)OC)c1C	·	-10	0.6	9	-13	1
O=C(O)c1ccc2c(c1)C1C=CCC1C(c1ccc([N+](=O)[O-])cc1)N2 (stereo not given)	·	·	·	102*	·	·
N#CC1=C(N)C(C#N)(C#N)C(c2cccnc2)C2CCCC=C12 (stereo not given)	-1.2	-7	7.9*	5	-10	1.4
O=C(CS(=O)(=O)Cc1ccccc1)N1CCN(Cc2ccc3c(c2)OCO3)CC1	-0.97	-8	-0.085	6	7	-0.089
COc1ccc(OCC(O)Cn2c(C)nc3ccccc32)cc1 (stereo not given)	·	·	·	9	·	·
COc1ccc(CNC(=O)NC2CCCCC2)cc1	-0.047	50*	1	-4	4	-0.19
NC(=O)c1ccc[n+](CC(=O)OCC23CC4CC(CC(C4)C2)C3)c1	·	·	·	7	·	·
COc1ccc(C2=NO[C@@H]3C(=O)N(c4ccc(C)cc4C)C(=O)[C@H]23)cc1OC	0.96	-17	-0.088	-8	-15	0.052
Cc1cccc(-n2cnc3cc(C(=O)N4CCCCC4)ccc32)c1	0.96	55*	0.89	8	16	0.12
CCN1CCN(C(c2cccs2)C(C)NC(=O)c2ccco2)CC1 (stereo not given)	-1.4*	-3	-0.031	5	-2	-2.2
O=C(N/N=C/c1ccccc1O)c1cnccn1	·	·	·	104*	·	·
O=C(Nc1nc(-c2ccccc2)ns1)c1cccs1	-0.95	76*	-1.4	10	34	-0.094
O=C(C1CCC(C(=O)N2CCc3ccccc32)CC1)N1CCc2ccccc21 (stereo not given)	-0.26	-16	0.7	-1	-2	1
CN(C)/C=N/c1ncnc2c1cnn2-c1ccc(C(F)(F)F)cn1	-1.6	82*	-0.21	6	-2	0.29
COc1ccc2nc(SCC(=O)N3CCNC3=O)[nH]c2c1	-1.4	65*	1.3	3	45	-0.79
C=CCc1cccc(/C=N/N2CCN(c3ccc(Cl)cc3)CC2)c1O	·	·	·	-2	·	·
O=C(c1ccccc1F)N(Cc1ccc(F)cc1)C1CCS(=O)(=O)C1 (stereo not given)	-0.014	4	0.73	6	5	1
CCOC(=O)c1c(-c2ccccc2)oc2ccc(OCC(=O)N(CC)CC)cc12	·	·	·	3	·	·
Cn1nc(-c2ccc(Cl)cc2)c2cc(C(=O)NCC3CCCO3)sc21 (stereo not given)	0.3	24	0.42	4	14	-0.19
C#CCSc1nc(-c2cccs2)ccc1C#N	·	12	-0.92	-3	-1	0.03
O=C(OCC(=O)c1c[nH]c2ccccc12)c1ccco1	-0.52	26	-0.036	0	8	-0.042
COc1ccc(OC)c(NC(=O)CN(c2ccc(C)cc2)S(=O)(=O)c2c(C)noc2C)c1	4.6*	8	0.034	-6	14	-0.25
CCCn1c(=O)c2c(c3ccccc31)OCC(=O)N2	2.2	2	-0.21	-6	-20	-0.12
CCN(CC)c1ccc(/C=N\NC(=O)c2cc(C(C)(C)C)[nH]n2)cc1	·	·	·	-13	·	·

Screens (PubChem BioAssay)
